Experimental data taken from ChEMBL document CHEMBL4706641, “Novel Carboline Fungal Histone Deacetylase (HDAC) Inhibitors for Combinational Treatment of Azole-Resistant Candidiasis” (J Med Chem, 2021).
In brackets after ≈: the same amount, converted by molar mass. Activity calls are given as the source filed them.

How the values were obtained:
[1] = system: Candida albicans; experiment: Antifungal activity against Candida albicans 0304103 incubated for 48 hrs by microdilution assay; assay type: functional
In short: (§1)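 Checkerboard broth microdilution per CLSI M27-A3 (modified), clinical Candida isolates. Exponential cells in RPMI 1640 (MOPS-buffered) at 10³ cells/mL; fluconazole 0.25–64 μg/mL crossed with test compound 2–64 μg/mL (final). 48 h at 35 °C; OD630 read with background subtracted. MIC80 = 80% growth inhibition; FICI ≤0.5 synergy, >4 antagonism.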

[2] = system: Candida albicans; experiment: Synergistic antifungal activity against Candida albicans 0304103 incubated for 48 hrs in presence of fluconazole by microdilution assay; assay type: functional; in short: as §1
[3] = system: Candida albicans; experiment: microbe, parasite or virus in culture; assay type: functional, 0304103
[4] = system: Candida albicans; experiment: Synergistic antifungal activity against Candida albicans 0304103 assessed as potentiation of fluconazole antifungal activity by measuring FICI incubated for 48 hrs in presence of fluconazole by checkerboard microdilution assay; assay type: functional; in short: as §1
[5] = system: Candida albicans; experiment: Synergistic antifungal activity against azole-resistant Candida albicans assessed as potentiation of VRC antifungal activity by measuring VRC incubated for 48 hrs in presence of fluconazole by checkerboard microdilution assay; assay type: functional
[6] = system: Candida albicans; experiment: Synergistic antifungal activity against azole-resistant Candida albicans assessed as potentiation of ITC antifungal activity by measuring ITC incubated for 48 hrs in presence of fluconazole by checkerboard microdilution assay; assay type: functional
[7] = system: Candida albicans; experiment: Antifungal activity against Candida albicans 0304103 at 64 ug/ml incubated for 48 hrs by microdilution assay; assay type: functional, organism-based; settings: dose 64.0 µg/ml
In short: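 Checkerboard microdilution adapted from CLSI M27-A3. Exponential-phase cells resuspended at 10³ cells/mL in RPMI 1640 buffered with 0.165 M MOPS. Final concentrations were fluconazole 0.25–64 μg/mL and test compound 2–64 μg/mL. Plates were held 48 h at 35 °C and read at OD630 with background subtracted. MIC80 was used, and the FICI cut-offs were synergy ≤0.5 and antagonism >4.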

[8] = system: Candida albicans; experiment: Antifungal activity against Candida albicans 9172 incubated for 48 hrs by microdilution assay; assay type: functional; in short: as §1
[9] = system: Candida albicans; experiment: Antifungal activity against Candida albicans 9884 incubated for 48 hrs by microdilution assay; assay type: functional; in short: as §1
[10] = system: Candida albicans; experiment: Antifungal activity against Candida albicans 10061 incubated for 48 hrs by microdilution assay; assay type: functional; in short: as §1
[11] = system: Candida albicans; experiment: Antifungal activity against Candida albicans 4108 incubated for 48 hrs by microdilution assay; assay type: functional; in short: as §1
[12] = system: Pichia kudriavzevii; experiment: Antifungal activity against Candida krusei 10153 incubated for 48 hrs by microdilution assay; assay type: functional; in short: as §1
[13] = system: Candida albicans; experiment: Effect on CDR2 mRNA expression in Candida albicans 0304103 at 32 ug/ml incubated for 24 hrs by RT-PCR analysis; assay type: functional; settings: dose 32.0 µg/ml
In short: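 C. albicans 0304103 was started at 1 × 10⁶ cells/mL and treated with DMSO control, fluconazole 32 μg/mL, test compound 32 μg/mL, or both. Cultures were held in YEPD at 35 °C for 24 h, then total RNA was extracted and reverse-transcribed. Real-time PCR ran 40 cycles. Fold change was calculated by 2^−ΔΔCt against ACT1.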

[14] = system: Candida albicans; experiment: Induction of morphological changes in Candida albicans assessed as reduction in morphological conversion from yeast to hypha forms at 32 ug/ml incubated for 3 hrs by inverse fluorescence microscopy; assay type: functional, organism-based; settings: dose 32.0 µg/ml
In short: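 Exponential-phase C. albicans were suspended in Spider medium ([…], 2% NaHCO₃, […]) at 2 × 10⁶ cells/mL. Drugs were added alone or combined, with DMSO as control. After 3 h at 37 °C, cells were imaged by inverted fluorescence microscopy. Three independent experiments were run.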

[15] = system: Candida albicans; experiment: Inhibition of biofilm formation in Candida albicans 0304103 at 2 to 32 ug/ml incubated for 24 hrs by XTT reduction assay; assay type: functional, organism-based; settings: dose 2-32 µg/ml
In short: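 C. albicans 0304103 at 1.0 × 10⁶ CFU/mL in RPMI 1640 was allowed to adhere for 90 min at 37 °C, then washed with PBS. Fresh medium was added with fluconazole 2–32 μg/mL and/or test compound 0.12–64 μg/mL, followed by 24 h at 37 °C. Biofilm was measured semiquantitatively by XTT reduction at OD490. Three independent experiments were run.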

[16] = system: Candida albicans; experiment: Antifungal activity against Candida albicans 0304103 infected in ICR mouse model of candidiasis assessed as reduction in kidney fungal burden at 1 mg/kg, ip dosed 24 hrs post infection and measured after 5 days; assay type: functional, organism-based; settings: time 5.0 day
[17] = system: Candida albicans; experiment: Antifungal activity against Candida albicans 0304103 infected in ICR mouse model of candidiasis assessed as reduction in fungal invasion by measuring clusters of fungal infiltration in renal pelvis at 1 mg/kg, ip dosed 24 hrs post infection and measured after 5 days by H and E staining based microscopical analysis; assay type: functional, organism-based; settings: time 5.0 day
[18] = system: Candida albicans; experiment: Antifungal activity against Candida albicans 0304103 infected in ICR mouse model of candidiasis assessed as reduction in morphological changes of budded-to-hyphal transition at 1 mg/kg, ip dosed 24 hrs post infection and measured after 5 days by H and E staining based microscopical analysis; assay type: functional, organism-based; settings: time 5.0 day
[19] = system: Candida albicans; experiment: Synergistic antifungal activity against Candida albicans 9172 incubated for 48 hrs in presence of fluconazole by microdilution assay; assay type: functional; in short: as §1
[20] = system: Candida albicans; experiment: Synergistic antifungal activity against Candida albicans 9884 incubated for 48 hrs in presence of fluconazole by microdilution assay; assay type: functional; in short: as §1
[21] = system: Candida albicans; experiment: Synergistic antifungal activity against Candida albicans 10061 incubated for 48 hrs in presence of fluconazole by microdilution assay; assay type: functional; in short: as §1
[22] = system: Candida albicans; experiment: Synergistic antifungal activity against Candida albicans 4108 incubated for 48 hrs in presence of fluconazole by microdilution assay; assay type: functional; in short: as §1
[23] = system: Pichia kudriavzevii; experiment: Synergistic antifungal activity against Candida krusei 10153 incubated for 48 hrs in presence of fluconazole by microdilution assay; assay type: functional; in short: as §1
[24] = system: Candida albicans; experiment: Synergistic antifungal activity against Candida albicans 9172 assessed as fluconazole MIC incubated for 48 hrs in presence of fluconazole by microdilution assay (reference value: fluconazole alone MIC = >[…] ug/ml); assay type: functional
[25] = system: Candida albicans; experiment: Synergistic antifungal activity against Candida albicans 9884 assessed as fluconazole MIC incubated for 48 hrs in presence of fluconazole by microdilution assay (reference value: fluconazole alone MIC = >[…] ug/ml); assay type: functional
[26] = system: Candida albicans; experiment: Synergistic antifungal activity against Candida albicans 10061 assessed as fluconazole MIC incubated for 48 hrs in presence of fluconazole by microdilution assay (reference value: fluconazole alone MIC = >[…] ug/ml); assay type: functional
[27] = system: Candida albicans; experiment: Synergistic antifungal activity against Candida albicans 4108 assessed as fluconazole MIC incubated for 48 hrs in presence of fluconazole by microdilution assay (reference value: fluconazole alone MIC = >[…] ug/ml); assay type: functional
[28] = system: Pichia kudriavzevii; experiment: Synergistic antifungal activity against Candida krusei 10153 assessed as fluconazole MIC incubated for 48 hrs in presence of fluconazole by microdilution assay (reference value: fluconazole alone MIC = […] ug/ml); assay type: functional
[29] = system: Cryptococcus neoformans; experiment: Antifungal activity against Cryptococcus neoformans; assay type: functional
[30] = Candida albicans, 0304103, read-out: MIC80
[31] = Candida albicans, 0304103, time 48 hrs, read-out: MIC80

O=C(Cc1ccc(OCCCn2c3c(c4c(Cl)cccc42)CCNC3)cc1)NO
MIC80 [1, 30]: > 64 µg/mL
MIC80 [2]: 2 µg/mL
MIC80 [3, 31]: 0.5 µg/mL (≈ 1.21 µM)
fractional inhibitory concentration index (FICI) [4]: 0.039
fractional inhibitory concentration index (FICI) [5]: 0.035
fractional inhibitory concentration index (FICI) [6]: 0.035

OC(Cn1cncn1)(Cn1cncn1)c1ccc(F)cc1F [FLUCONAZOLE]
MIC80 [1, 30]: > 64 µg/mL
Activity [7]: inactive
MIC80 [8]: > 64 µg/mL
MIC80 [9]: > 64 µg/mL
MIC80 [10]: > 64 µg/mL
MIC80 [11]: > 64 µg/mL
MIC80 [12]: 64 µg/mL (≈ 209 µM)
Activity [13]: inactive
Activity [14]: inactive
inhibition [15]: inactive
Activity [16]: inactive
Activity [17]: inactive
Activity [18]: inactive

O=C(CCCCCCC(=O)Nc1ccccc1)NO [VORINOSTAT]
MIC80 [1]: >64 µg/mL
MIC80 ([3]; 48 h): 0.25 µg/mL (≈ 0.946 µM)

O=C(Cc1ccc(OCCCn2c3c(c4ccc(Br)cc42)CCNC3)cc1)NO
MIC80 [1, 30]: > 64 µg/mL
MIC80 [2]: 2 µg/mL
MIC80 [3, 31]: 0.5 µg/mL (≈ 1.09 µM)
fractional inhibitory concentration index (FICI) [4]: 0.039
fractional inhibitory concentration index (FICI) [5]: 0.035
fractional inhibitory concentration index (FICI) [6]: 0.035

O=C(Cc1ccc(OCCCn2c3c(c4ccc(F)cc42)CCNC3)cc1)NO
MIC80 [1, 30]: > 64 µg/mL
MIC80 [2]: 2 µg/mL
MIC80 [3, 31]: 1 µg/mL (≈ 2.52 µM)
fractional inhibitory concentration index (FICI) [4]: 0.047
fractional inhibitory concentration index (FICI) [5]: 0.035
fractional inhibitory concentration index (FICI) [6]: 0.035

O=C(Cc1ccc(OCCCn2c3c(c4ccccc42)CCNC3)cc1)NO
MIC80 [1, 30]: > 64 µg/mL
MIC80 [2]: 4 µg/mL
MIC80 [3, 31]: 0.5 µg/mL (≈ 1.32 µM)
fractional inhibitory concentration index (FICI) [4]: 0.07
fractional inhibitory concentration index (FICI) [5]: 0.035
fractional inhibitory concentration index (FICI) [6]: 0.035

O=C(Cc1ccc(OCCCn2c3c(c4c(Br)cccc42)CCNC3)cc1)NO
MIC80 [1, 30]: > 64 µg/mL
MIC80 [2]: 4 µg/mL
MIC80 [3, 31]: 0.25 µg/mL (≈ 0.545 µM)
fractional inhibitory concentration index (FICI) [4]: 0.066
fractional inhibitory concentration index (FICI) [5]: 0.035
fractional inhibitory concentration index (FICI) [6]: 0.035

CN1CCc2c(c3ccccc3n2Cc2ccc(C(=O)NO)cc2)C1 [TUBASTATIN A]
MIC80 [8]: > 64 µg/mL
MIC80 [9]: > 64 µg/mL
MIC80 [10]: > 64 µg/mL
MIC80 [11]: > 64 µg/mL
MIC80 [12]: > 64 µg/mL
MIC80 [19]: 16 µg/mL
MIC80 [20]: 4 µg/mL
MIC80 [21]: 2 µg/mL
MIC80 [22]: 8 µg/mL
MIC80 [23]: 64 µg/mL
MIC80 [24]: 0.5 µg/mL
MIC80 [25]: 1 µg/mL
MIC80 [26]: 0.5 µg/mL
MIC80 [27]: 0.5 µg/mL
MIC80 [28]: 32 µg/mL

O=C(Cc1ccc(OCCCn2c3c(c4cc(Br)ccc42)CCNC3)cc1)NO
MIC80 [1, 30]: 64 µg/mL (≈ 140 µM)
MIC80 [2]: 2 µg/mL
MIC80 [3, 31]: 0.25 µg/mL (≈ 0.545 µM)
fractional inhibitory concentration index (FICI) [4]: 0.035
fractional inhibitory concentration index (FICI) [5]: 0.035
fractional inhibitory concentration index (FICI) [6]: 0.035

COc1ccc2c(c1)c1c(n2CCCOc2ccc(CC(=O)NO)cc2)CNCC1
MIC80 [1, 30]: > 64 µg/mL
MIC80 [2]: 8 µg/mL
MIC80 [3, 31]: 0.5 µg/mL (≈ 1.22 µM)
fractional inhibitory concentration index (FICI) [4]: 0.13
fractional inhibitory concentration index (FICI) [5]: 0.035
fractional inhibitory concentration index (FICI) [6]: 0.035

COc1cccc2c3c(n(CCCOc4ccc(CC(=O)NO)cc4)c12)CNCC3
MIC80 [1, 30]: > 64 µg/mL
MIC80 [2]: 2 µg/mL
MIC80 [3, 31]: 1 µg/mL (≈ 2.44 µM)
fractional inhibitory concentration index (FICI) [4]: 0.047
fractional inhibitory concentration index (FICI) [5]: 0.035
fractional inhibitory concentration index (FICI) [6]: 0.035

O=C(Cc1ccc(OCCCn2c3c(c4ccc(Cl)cc42)CCNC3)cc1)NO
MIC80 [1, 30]: 64 µg/mL (≈ 155 µM)
MIC80 [2]: 2 µg/mL
MIC80 [3, 31]: 1 µg/mL (≈ 2.42 µM)
fractional inhibitory concentration index (FICI) [4]: 0.047
fractional inhibitory concentration index (FICI) [5]: 0.035
fractional inhibitory concentration index (FICI) [6]: 0.035

Cc1ccc2c(c1)c1c(n2CCCOc2ccc(CC(=O)NO)cc2)CNCC1
MIC80 [1, 30]: > 64 µg/mL
MIC80 [2]: 4 µg/mL
MIC80 [3, 31]: 1 µg/mL (≈ 2.54 µM)
fractional inhibitory concentration index (FICI) [4]: 0.078
fractional inhibitory concentration index (FICI) [5]: 0.035
fractional inhibitory concentration index (FICI) [6]: 0.035

Clc1ccc(OCCCn2c3c(c4cc(Cl)ccc42)CCNC3)cc1.O=C(O)C(F)(F)F
MIC80 [29]: 0.25 µg/mL

O=C(Cc1ccc(OCCCn2c3c(c4cc(F)ccc42)CCNC3)cc1)NO
MIC80 [1, 30]: > 64 µg/mL
MIC80 [2]: 2 µg/mL
MIC80 [3, 31]: 2 µg/mL (≈ 5.03 µM)
fractional inhibitory concentration index (FICI) [4]: 0.062
fractional inhibitory concentration index (FICI) [5]: 0.035
fractional inhibitory concentration index (FICI) [6]: 0.035
